Legend:
[1] = molecular target: Receptor-type tyrosine-protein phosphatase F (Homo sapiens, UniProt P10586); assay: Concentration required for 50% Inhibition of activity against Protein-tyrosine phosphatase Lar
Summary of the method: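 Yersinia PTPase and LAR, commercial enzymes. p-NPP at 2.5 mM; 1 mM EDTA, 100 mM NaCl, 100 mM acetate pH 5.5, 10% DMSO, 25 °C. Initial rates taken from hydrolysis followed at 420 nm, 10–120 s after mixing. IC50 obtained by Dixon analysis.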

[2] = molecular target: T1, Tyrosine-protein phosphatase non-receptor type 1 (Homo sapiens, UniProt P18031); assay: Concentration required for 50% Inhibition of activity against Protein Tyrosine Phosphatases 1B
T1 sequence (P18031 whole entry): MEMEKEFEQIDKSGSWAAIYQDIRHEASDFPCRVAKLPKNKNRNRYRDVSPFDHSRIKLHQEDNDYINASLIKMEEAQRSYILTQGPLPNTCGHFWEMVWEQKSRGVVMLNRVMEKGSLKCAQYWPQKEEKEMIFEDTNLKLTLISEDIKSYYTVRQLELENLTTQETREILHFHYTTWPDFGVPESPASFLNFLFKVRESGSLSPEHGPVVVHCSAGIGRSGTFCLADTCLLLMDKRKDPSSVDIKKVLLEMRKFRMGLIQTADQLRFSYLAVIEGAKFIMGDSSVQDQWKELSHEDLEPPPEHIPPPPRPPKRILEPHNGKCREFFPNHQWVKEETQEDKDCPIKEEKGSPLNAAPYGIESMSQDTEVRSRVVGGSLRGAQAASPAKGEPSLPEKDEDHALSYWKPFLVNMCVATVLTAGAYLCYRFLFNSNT

Receptor-type tyrosine-protein phosphatase F, sequence (P10586 whole entry): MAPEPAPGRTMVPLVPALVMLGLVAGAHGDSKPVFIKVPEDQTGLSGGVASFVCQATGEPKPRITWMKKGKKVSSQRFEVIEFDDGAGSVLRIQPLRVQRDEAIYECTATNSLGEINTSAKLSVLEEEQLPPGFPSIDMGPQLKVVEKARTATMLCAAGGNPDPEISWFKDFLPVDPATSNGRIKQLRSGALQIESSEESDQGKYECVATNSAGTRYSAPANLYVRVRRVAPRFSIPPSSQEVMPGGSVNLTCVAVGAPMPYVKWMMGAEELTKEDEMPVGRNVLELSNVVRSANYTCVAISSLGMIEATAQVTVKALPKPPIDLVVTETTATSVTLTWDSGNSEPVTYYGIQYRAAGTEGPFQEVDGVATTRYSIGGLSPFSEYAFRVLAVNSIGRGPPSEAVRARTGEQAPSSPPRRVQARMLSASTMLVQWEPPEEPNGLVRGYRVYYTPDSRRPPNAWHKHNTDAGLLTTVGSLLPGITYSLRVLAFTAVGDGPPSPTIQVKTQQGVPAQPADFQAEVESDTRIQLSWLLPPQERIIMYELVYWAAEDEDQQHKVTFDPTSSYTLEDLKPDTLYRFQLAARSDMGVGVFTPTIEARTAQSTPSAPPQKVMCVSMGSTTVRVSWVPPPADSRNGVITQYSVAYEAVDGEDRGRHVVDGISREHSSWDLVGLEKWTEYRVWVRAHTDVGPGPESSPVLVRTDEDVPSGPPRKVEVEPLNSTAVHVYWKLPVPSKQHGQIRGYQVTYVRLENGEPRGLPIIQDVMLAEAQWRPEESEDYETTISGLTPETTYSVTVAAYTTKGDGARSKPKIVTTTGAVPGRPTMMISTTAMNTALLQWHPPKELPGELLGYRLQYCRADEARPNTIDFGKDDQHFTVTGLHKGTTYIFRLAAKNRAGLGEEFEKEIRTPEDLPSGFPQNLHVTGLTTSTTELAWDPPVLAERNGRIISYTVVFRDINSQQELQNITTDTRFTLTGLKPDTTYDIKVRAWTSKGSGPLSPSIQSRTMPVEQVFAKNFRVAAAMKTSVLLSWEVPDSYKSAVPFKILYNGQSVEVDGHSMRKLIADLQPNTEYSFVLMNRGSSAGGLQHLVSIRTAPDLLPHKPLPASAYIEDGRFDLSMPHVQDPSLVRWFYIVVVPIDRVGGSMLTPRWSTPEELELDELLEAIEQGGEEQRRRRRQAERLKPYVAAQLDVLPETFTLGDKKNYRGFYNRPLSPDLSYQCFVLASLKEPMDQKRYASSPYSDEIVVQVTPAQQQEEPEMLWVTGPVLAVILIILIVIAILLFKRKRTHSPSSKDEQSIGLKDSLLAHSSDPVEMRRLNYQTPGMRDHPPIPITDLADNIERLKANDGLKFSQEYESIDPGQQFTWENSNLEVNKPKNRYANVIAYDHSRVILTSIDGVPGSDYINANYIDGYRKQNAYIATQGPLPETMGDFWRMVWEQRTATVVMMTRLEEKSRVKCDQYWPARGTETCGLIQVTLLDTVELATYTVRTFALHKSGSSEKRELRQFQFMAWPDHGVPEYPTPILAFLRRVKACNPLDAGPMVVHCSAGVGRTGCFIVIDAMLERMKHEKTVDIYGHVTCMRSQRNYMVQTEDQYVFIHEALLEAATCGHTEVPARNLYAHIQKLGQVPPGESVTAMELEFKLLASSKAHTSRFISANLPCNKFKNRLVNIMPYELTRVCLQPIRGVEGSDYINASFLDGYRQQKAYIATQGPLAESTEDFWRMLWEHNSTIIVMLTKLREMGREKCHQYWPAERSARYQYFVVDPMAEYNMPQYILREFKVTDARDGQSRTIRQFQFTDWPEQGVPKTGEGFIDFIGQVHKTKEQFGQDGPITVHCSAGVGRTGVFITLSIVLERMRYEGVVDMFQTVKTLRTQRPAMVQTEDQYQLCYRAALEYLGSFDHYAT

Structure (SMILES)	IC50 [1]	IC50 [2]
O=C(O)C(=O)c1ccc(OCc2cccc(COc3ccc(C(=O)C(=O)O)cc3)c2)cc1	120 µM	53 µM
O=C(O)C(=O)c1ccc(OCc2cc(COc3ccc(C(=O)C(=O)O)cc3)cc(COc3ccc(C(=O)C(=O)O)cc3)c2)cc1	41 µM	13 µM
O=C(O)C(=O)c1ccc(OCc2ccc(COc3ccc(C(=O)C(=O)O)cc3)cc2)cc1	250 µM	2.7 µM

Now from value to molecule:

IC50 [1]	IC50 [2]	Structure (SMILES)
2300 µM	–	O=C(O)C(=O)c1ccc(O)cc1
120 µM	19 µM	O=C(O)C(=O)c1ccc(OCc2ccccc2COc2ccc(C(=O)C(=O)O)cc2)cc1
